Test results taken from the M2OR odorant receptor database.
Substitutions are numbered along the chain they refer to.

Key:
Settings in all cases: stereoisomer not certain
OR5T2 S4G = system: T1, OR5T2 S4G
T1 sequence (whole entry): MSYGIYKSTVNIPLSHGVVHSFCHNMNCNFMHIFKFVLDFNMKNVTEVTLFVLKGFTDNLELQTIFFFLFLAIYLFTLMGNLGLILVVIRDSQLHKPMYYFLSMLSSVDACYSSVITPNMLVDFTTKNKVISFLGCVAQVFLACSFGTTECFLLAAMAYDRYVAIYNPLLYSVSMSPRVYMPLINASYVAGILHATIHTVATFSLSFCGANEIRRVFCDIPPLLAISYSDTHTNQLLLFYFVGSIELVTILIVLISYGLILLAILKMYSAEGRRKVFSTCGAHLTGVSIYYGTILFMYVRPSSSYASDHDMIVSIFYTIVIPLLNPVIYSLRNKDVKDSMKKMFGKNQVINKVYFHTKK
Procedure, shortened: (§1)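 Transient luciferase assays in mammalian cell lines were common, though methods varied by source. The values come from published papers and their supplementary material, with extra details from the original authors when needed. Responsive refers to a measured signal the original authors judged statistically different from baseline, and non-responsive (inactive) to the remainder.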

OR5T3 (Homo sapiens) = biological target: T2, OR5T3 (Homo sapiens) (UniProt Q8NGG3)
T2 sequence (whole entry): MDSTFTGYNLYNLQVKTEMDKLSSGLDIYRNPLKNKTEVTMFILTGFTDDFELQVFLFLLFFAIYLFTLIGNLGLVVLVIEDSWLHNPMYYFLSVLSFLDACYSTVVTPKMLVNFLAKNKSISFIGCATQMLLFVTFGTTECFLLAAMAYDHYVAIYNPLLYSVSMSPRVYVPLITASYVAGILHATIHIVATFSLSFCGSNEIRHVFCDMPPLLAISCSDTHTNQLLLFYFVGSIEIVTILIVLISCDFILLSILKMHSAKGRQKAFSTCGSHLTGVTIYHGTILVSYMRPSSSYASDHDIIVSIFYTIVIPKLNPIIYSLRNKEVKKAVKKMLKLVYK
Procedure, shortened: as §1

OR5V1 (Homo sapiens) = biological target: T3, OR5V1 (Homo sapiens) (UniProt Q9UGF6)
T3 sequence (whole entry): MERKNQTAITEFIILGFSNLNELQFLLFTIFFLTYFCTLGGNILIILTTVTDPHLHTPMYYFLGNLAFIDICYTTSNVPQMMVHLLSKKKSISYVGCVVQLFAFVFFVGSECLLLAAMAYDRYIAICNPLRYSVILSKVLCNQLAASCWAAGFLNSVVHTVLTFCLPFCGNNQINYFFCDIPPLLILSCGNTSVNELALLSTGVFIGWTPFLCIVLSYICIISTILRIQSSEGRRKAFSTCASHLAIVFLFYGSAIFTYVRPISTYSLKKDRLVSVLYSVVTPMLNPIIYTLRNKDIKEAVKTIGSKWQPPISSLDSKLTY
Procedure, shortened: as §1

OR5W2 (Homo sapiens) = biological target: T4, OR5W2 (Homo sapiens) (UniProt Q8NH69)
T4 sequence (whole entry): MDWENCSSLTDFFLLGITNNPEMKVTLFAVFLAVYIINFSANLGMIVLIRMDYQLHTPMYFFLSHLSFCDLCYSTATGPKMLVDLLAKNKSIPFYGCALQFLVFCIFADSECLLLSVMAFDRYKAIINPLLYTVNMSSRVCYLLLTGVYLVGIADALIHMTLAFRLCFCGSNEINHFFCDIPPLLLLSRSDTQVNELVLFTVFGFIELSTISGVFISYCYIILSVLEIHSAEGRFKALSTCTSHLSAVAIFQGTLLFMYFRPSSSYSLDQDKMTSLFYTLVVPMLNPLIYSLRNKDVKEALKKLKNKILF
Procedure, shortened: as §1

OR5W2 R189C = system: T5, OR5W2 R189C
T5 sequence (whole entry): T4 sequence (whole entry) with R189C
Procedure, shortened: as §1

OR6A2 (Homo sapiens) = biological target: T6, OR6A2 (Homo sapiens) (UniProt O95222)
T6 sequence (whole entry): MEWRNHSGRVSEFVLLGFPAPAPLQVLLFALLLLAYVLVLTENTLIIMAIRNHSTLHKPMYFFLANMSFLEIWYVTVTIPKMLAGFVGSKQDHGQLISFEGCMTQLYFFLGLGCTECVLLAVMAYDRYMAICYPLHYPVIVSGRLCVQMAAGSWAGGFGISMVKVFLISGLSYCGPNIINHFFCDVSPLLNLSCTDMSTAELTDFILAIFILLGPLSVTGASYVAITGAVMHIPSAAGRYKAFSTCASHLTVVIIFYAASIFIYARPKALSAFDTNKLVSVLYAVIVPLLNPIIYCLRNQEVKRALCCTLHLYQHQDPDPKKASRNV
Procedure, shortened: as §1

OR6A2 I50V = system: T7, OR6A2 I50V
T7 sequence (whole entry): T6 sequence (whole entry) with I50V
Procedure, shortened: as §1

OR6B1 (Homo sapiens) = biological target: T8, OR6B1 (Homo sapiens) (UniProt O95007)
T8 sequence (whole entry): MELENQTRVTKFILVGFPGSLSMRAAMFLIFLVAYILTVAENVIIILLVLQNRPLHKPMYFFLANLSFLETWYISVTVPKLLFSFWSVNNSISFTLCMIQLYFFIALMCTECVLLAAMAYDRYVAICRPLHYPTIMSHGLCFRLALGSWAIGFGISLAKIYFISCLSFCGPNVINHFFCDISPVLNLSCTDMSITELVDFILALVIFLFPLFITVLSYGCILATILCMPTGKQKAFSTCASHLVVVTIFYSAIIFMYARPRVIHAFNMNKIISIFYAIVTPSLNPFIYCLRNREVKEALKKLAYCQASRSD
Procedure, shortened: as §1

OR6B2 (Homo sapiens) = biological target: T9, OR6B2 (Homo sapiens) (UniProt Q6IFH4)
T9 sequence (whole entry): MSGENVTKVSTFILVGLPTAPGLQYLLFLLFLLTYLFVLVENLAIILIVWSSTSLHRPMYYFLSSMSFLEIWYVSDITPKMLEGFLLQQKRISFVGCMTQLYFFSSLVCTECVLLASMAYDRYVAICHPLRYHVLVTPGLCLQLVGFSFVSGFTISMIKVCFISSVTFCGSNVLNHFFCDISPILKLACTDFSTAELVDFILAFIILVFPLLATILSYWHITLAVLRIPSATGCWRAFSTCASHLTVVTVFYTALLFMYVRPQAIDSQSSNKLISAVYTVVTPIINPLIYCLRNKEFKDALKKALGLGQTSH
Procedure, shortened: as §1

OR6B2 R122C C179R = system: T10, OR6B2 R122C C179R
T10 sequence (whole entry): T9 sequence (whole entry) with R122C, C179R
Procedure, shortened: as §1

OR6B3 (Homo sapiens) = biological target: T11, OR6B3 (Homo sapiens) (UniProt Q8NGW1)
T11 sequence (whole entry): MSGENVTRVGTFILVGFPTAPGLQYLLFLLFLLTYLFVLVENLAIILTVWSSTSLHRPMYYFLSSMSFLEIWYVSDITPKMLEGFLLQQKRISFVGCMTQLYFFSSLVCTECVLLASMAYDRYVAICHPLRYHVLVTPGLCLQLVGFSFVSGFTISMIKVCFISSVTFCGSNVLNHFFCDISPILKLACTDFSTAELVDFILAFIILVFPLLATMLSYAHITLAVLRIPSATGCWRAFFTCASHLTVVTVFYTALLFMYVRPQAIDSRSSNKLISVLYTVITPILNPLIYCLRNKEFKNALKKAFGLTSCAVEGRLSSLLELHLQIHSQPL
Procedure, shortened: as §1

OR6B3 T48I R131C = system: T12, OR6B3 T48I R131C
T12 sequence (whole entry): T11 sequence (whole entry) with T48I, R131C
Procedure, shortened: as §1

OR6C1 (Homo sapiens) = biological target: T13, OR6C1 (Homo sapiens) (UniProt Q96RD1)
T13 sequence (whole entry): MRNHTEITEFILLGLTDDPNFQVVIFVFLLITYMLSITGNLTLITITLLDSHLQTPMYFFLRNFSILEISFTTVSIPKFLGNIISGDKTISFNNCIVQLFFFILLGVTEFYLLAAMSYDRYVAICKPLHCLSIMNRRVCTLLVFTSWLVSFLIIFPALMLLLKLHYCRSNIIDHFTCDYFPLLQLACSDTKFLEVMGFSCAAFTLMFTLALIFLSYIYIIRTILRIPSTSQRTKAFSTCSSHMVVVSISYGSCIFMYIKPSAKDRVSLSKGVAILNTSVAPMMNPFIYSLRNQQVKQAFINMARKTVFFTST
Procedure, shortened: as §1

OR6C1 C130Y H165D V246I = system: T14, OR6C1 C130Y H165D V246I
T14 sequence (whole entry): T13 sequence (whole entry) with C130Y, H165D, V246I
Procedure, shortened: as §1

OR6C2 (Homo sapiens) = biological target: T15, OR6C2 (Homo sapiens) (UniProt Q9NZP2)
T15 sequence (whole entry): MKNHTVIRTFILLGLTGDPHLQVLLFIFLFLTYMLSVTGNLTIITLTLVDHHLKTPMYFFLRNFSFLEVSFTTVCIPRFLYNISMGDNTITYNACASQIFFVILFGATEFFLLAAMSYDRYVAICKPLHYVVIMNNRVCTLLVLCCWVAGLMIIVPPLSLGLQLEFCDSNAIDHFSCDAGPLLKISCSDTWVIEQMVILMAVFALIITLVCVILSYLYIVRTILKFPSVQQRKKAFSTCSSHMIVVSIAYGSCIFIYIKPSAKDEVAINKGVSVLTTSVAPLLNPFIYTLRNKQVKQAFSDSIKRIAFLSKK
Procedure, shortened: as §1

OR6C3 (Homo sapiens) = biological target: T16, OR6C3 (Homo sapiens) (UniProt Q9NZP0)
T16 sequence (whole entry): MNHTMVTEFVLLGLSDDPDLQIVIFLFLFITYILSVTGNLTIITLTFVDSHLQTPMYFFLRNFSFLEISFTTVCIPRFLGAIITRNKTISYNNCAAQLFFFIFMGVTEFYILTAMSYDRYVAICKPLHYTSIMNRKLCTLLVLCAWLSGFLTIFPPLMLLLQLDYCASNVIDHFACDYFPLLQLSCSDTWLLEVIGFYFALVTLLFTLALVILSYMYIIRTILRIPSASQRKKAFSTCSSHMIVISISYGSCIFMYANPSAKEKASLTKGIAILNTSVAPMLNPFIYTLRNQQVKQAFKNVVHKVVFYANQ
Procedure, shortened: as §1

OR6C4 (Homo sapiens) = biological target: T17, OR6C4 (Homo sapiens) (UniProt Q8NGE1)
T17 sequence (whole entry): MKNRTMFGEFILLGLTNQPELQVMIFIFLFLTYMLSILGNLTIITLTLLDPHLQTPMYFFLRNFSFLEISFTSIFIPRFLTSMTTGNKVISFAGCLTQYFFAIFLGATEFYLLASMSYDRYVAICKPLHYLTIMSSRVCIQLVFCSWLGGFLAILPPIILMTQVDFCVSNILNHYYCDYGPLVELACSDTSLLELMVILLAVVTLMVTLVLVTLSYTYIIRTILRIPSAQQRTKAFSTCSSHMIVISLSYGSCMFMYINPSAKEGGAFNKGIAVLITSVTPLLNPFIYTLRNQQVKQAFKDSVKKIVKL
Procedure, shortened: as §1

OR6C4 = system: T18, OR6C4
T18 sequence (whole entry): T17 sequence (whole entry) with I37V
Procedure, shortened: as §1

OR6C6 (Homo sapiens) = biological target: T19, OR6C6 (Homo sapiens) (UniProt A6NF89)
T19 sequence (whole entry): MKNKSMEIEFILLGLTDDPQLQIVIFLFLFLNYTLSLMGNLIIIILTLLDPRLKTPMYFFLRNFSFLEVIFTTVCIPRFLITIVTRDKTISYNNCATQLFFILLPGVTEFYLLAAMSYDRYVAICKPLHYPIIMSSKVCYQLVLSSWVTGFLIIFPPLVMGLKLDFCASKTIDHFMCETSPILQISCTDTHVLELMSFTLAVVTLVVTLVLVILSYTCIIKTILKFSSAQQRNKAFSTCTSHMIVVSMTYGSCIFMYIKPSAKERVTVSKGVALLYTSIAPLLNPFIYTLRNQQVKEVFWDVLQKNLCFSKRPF
Procedure, shortened: as §1

OR6C6 M6I = system: T20, OR6C6 M6I
T20 sequence (whole entry): T19 sequence (whole entry) with M6I
Procedure, shortened: as §1

Measured: odorant receptor agonist call;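 further: active if original authors judged signal statistically different from baseline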

CCC1OC(=O)C(O)=C1C (stereo not drawn)
inactive: all assays above

CC1=C(O)C(=O)OC1C (stereo not drawn)
inactive: all assays above

CCCCC(S)C(C)CO (stereo not drawn)
not listed: OR5T2 S4G | OR5W2 R189C | OR6A2 I50V | OR6B2 R122C C179R | OR6B3 T48I R131C | OR6C1 C130Y H165D V246I | OR6C4 | OR6C6 M6I
inactive: all other assays above

CCCC(S)CCOC(C)=O (stereo not drawn)
inactive: all assays above

CCC(S)C(C)CO (stereo not drawn)
not listed: OR5T2 S4G | OR5W2 R189C | OR6A2 I50V | OR6B2 R122C C179R | OR6B3 T48I R131C | OR6C1 C130Y H165D V246I | OR6C4 | OR6C6 M6I
inactive: all other assays above

CCCCCC(=O)C(C)C(C)=O (stereo not drawn)
not listed: OR5T2 S4G | OR5W2 R189C | OR6A2 I50V | OR6B2 R122C C179R | OR6B3 T48I R131C | OR6C1 C130Y H165D V246I | OR6C4 | OR6C6 M6I
inactive: all other assays above

CC(=O)c1c(C)c([N+](=O)[O-])c(C(C)(C)C)c([N+](=O)[O-])c1C
not listed: OR5T2 S4G | OR5W2 R189C | OR6A2 I50V | OR6B2 R122C C179R | OR6B3 T48I R131C | OR6C1 C130Y H165D V246I | OR6C4 | OR6C6 M6I
inactive: all other assays above

CC1=NC(C)C(C)S1 (stereo not drawn)
inactive: all assays above
